The results in this text go back to ChEMBL document CHEMBL4364341, “Radiosensitization of Head and Neck Squamous Cell Carcinoma (HNSCC) by a Podophyllotoxin” (ACS Med Chem Lett, 2019).

For assay [1], the system named is SCC-25. Description: Antiproliferative activity against human SCC25 cells assessed as reduction in cell viability at 1 uM after 6 days by MTT assay relative to control. The class given is functional, cell-based. In short, it runs like this:
(§1)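 FaDu or SCC-25 cells were grown in DMEM with 10% FBS at 37 °C and 5% CO2. They were seeded at 1000 cells/well in 96-well plates for 24 h, then dosed with compound (fresh DMSO stock diluted in medium) or vehicle. After 1 h, X-rays were given with a sliding 5 mm lead shield, so one plate held 0, 2.5, 5 and 10 Gy columns. After 6 days, MTT (0.5 mg/mL, 45 min) was added, then DMSO, and A570 was read. Values were normalised to the unirradiated vehicle control. Fractional inhibition = 1 − surviving fraction.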
A general note: Tetrazolium assays rely on reduction of a dye to a coloured formazan, in cell work by metabolically active cells.

For assay [2], the system named is SCC-25. Description: Synergistic induction of cell cycle arrest in human SCC25 cells assessed as decrease in accumulation at G0/G1 phase at 0.5 uM followed irradiation with 5Gy IR incubated for 24 hrs by propidium iodide staining based flow cytometry. The class given is functional. The method in brief:
(§2)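 FaDu or SCC-25 cells, untreated, given 5 Gy IR, drug, or drug plus 5 Gy. Cell-cycle distribution by propidium iodide staining and flow cytometry at 6 h and 24 h after treatment. G0/G1, S and G2/M fractions compared with control by t test.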
For orientation: Flow cytometry measures light scatter and fluorescence of single cells or particles in a stream.

The test system of assay [3] is SCC-25. Description: Synergistic induction of cell cycle arrest in human SCC25 cells assessed as decrease in accumulation at S phase at 0.5 uM followed irradiation with 5Gy IR incubated for 24 hrs by propidium iodide staining based flow cytometry. The class given is functional. The method in brief: as §2
In assay [4] the test system is FaDu. Description: Synergistic antiproliferative activity against human FADU cells assessed as fractional inhibition at 0.5 uM preincubated for 1 hr followed by irradiation with 2.5 Gy IR and measured after 6 days by MTT assay (reference value: 0.131). The class given is functional. The method in brief:
as §1

For assay [5], the system named is FaDu. Description: Synergistic antiproliferative activity against human FADU cells assessed as fractional inhibition at 5 uM preincubated for 1 hr followed by irradiation with 2.5 Gy IR and measured after 6 days by MTT assay (reference value: 0.131). The class given is functional. The method in brief: as §1
The test system of assay [6] is FaDu. Description: Synergistic antiproliferative activity against human FADU cells assessed as fractional inhibition at 0.005 uM preincubated for 1 hr followed by irradiation with 5 Gy IR and measured after 6 days by MTT assay (reference value: 0.097). The class given is functional. The method in brief: as §1
Assay [7] relates to FaDu. Description: Synergistic antiproliferative activity against human FADU cells assessed as combination index at 5 uM preincubated for 1 hr followed by irradiation with 2.5 Gy IR and measured after 6 days by MTT assay. In kind it is functional. The method in brief:
(§3)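 Combination index was calculated by the Chou–Talalay median-effect method from the 6-day MTT viability data of the single-plate compound/X-ray (2.5, 5, 10 Gy) design. CI < 1 denotes synergy, CI = 1 additivity and CI > 1 antagonism.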

The test system of assay [8] is FaDu. Description: Synergistic antiproliferative activity against human FADU cells assessed as combination index at 0.005 uM preincubated for 1 hr followed by irradiation with 10 Gy IR and measured after 6 days by MTT assay. In kind it is functional. The method in brief: as §3
In assay [9] the test system is SCC-25. Description: Synergistic antiproliferative activity against human SCC25 cells assessed as combination index at 0.005 uM preincubated for 1 hr followed by irradiation with 5 Gy IR and measured after 6 days by MTT assay. The class given is functional. The method in brief:
(§4)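 SCC-25 cells grown in DMEM with 10% FBS at 37 °C, 5% CO2, seeded 1000 cells/well in 96-well plates and left 24 h. Drug in DMSO, diluted in complete medium, added 1 h before X-irradiation. A movable 5 mm lead shield gave 0, 2.5, 5 or 10 Gy on one plate. After 6 days, MTT readout at 570 nm. Combination index by Chou–Talalay from viability data.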

Assay [10] concerns SCC-25. Description: Synergistic antiproliferative activity against human SCC25 cells assessed as combination index at 0.05 uM preincubated for 1 hr followed by irradiation with 5 Gy IR and measured after 6 days by MTT assay. The class given is functional. The method in brief: as §4
Assay [11] concerns the target T1, Nuclear factor erythroid 2-related factor 2 (Homo sapiens) (UniProt Q16236).
T1 sequence (whole entry): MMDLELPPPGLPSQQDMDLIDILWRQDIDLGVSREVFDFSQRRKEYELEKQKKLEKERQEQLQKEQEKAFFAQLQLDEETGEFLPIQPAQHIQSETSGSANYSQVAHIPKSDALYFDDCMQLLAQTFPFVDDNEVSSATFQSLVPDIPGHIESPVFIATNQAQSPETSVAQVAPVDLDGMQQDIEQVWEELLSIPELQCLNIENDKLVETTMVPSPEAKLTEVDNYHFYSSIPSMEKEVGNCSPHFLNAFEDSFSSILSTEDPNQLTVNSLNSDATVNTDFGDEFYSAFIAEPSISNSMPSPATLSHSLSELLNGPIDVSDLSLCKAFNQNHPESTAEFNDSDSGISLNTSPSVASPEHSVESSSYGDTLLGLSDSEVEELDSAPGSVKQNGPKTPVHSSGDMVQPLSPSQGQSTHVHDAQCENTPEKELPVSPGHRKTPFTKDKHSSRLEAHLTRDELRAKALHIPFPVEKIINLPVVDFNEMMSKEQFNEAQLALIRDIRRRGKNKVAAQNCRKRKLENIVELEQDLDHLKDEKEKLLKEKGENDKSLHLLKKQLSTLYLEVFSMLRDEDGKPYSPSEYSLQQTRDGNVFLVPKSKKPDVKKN
Description: Synergistic inhibition of Nrf2 in human FADU cells at 0.5 uM followed by irradiation with 5 Gy IR incubated for 48 hrs by immunofluorescence analysis. The class given is cell-based.

For assay [12], the system named is SCC-25. Description: Synergistic induction of apoptosis in human SCC25 cells assessed as increase in caspase at 0.5 uM followed by irradiation with 5 Gy IR incubated for 48 hrs by luminescence based analysis. The class given is functional, cell-based.

Structures are written as SMILES. Activity calls are given as the source filed them. The calls are words filed in the database; no cut-off is given here.

Turning to `COc1ccc2c(c1)N(CCO)C1=C(C(=O)OC1)C2c1ccccc1` (configuration not stated), in the assay with SCC-25 [1], the inhibition entry is “inactive”. Moreover, the outcome with SCC-25 [2], with SCC-25 [3] and in the assay with SCC-25 [12] was Active. Moreover, the “fractional inhibitory concentration index (FICI)” value in the assay with FaDu [4] is 0.443; in the assay with FaDu [5], 0.501; with FaDu [6], 0.136. Besides, the CI came out at 1.225 in the assay with FaDu [7], 0.856 with FaDu [8], 0.801 in the assay on SCC-25 [9] and 1.753 in the assay on SCC-25 [10]. For the same compound, the inhibition entry in assay [11] was “Active”.
